Experimental data taken from ChEMBL document CHEMBL1641494, “Modulation of PPAR subtype selectivity. Part 2: Transforming PPARα/γ dual agonist into α selective PPAR agonist through bioisosteric modification” (Bioorg Med Chem Lett, 2011).
Blank lines part the entries; values can stand above or below the molecule they belong to. Calls of active or inactive are those of the source. The rule behind the calls is not given here.

What was measured:
[1] = target: T1, Peroxisome proliferator-activated receptor alpha (Homo sapiens) (UniProt Q07869); assay: Agonist activity at human PPARalpha in human HepG2 cells co-transfected with PPRE3-TK-luc assessed as induction of transactivation activity at 10 uM by luciferase reporter gene assay relative to control; assay type: functional, cell-based
T1 sequence (whole entry): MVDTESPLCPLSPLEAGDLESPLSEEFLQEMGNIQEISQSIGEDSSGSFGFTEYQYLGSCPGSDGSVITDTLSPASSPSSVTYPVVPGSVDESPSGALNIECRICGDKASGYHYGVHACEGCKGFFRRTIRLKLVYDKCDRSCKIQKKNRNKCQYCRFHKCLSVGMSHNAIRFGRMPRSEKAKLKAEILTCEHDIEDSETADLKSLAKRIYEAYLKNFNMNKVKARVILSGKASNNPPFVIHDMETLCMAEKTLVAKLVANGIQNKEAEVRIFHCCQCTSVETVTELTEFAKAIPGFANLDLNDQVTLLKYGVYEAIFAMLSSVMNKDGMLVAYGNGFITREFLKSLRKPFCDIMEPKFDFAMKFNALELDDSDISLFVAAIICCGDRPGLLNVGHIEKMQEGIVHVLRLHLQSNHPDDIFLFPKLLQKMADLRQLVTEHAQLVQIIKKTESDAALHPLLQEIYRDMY
Outline: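 HepG2 cells were transfected with pSG5 vector carrying human PPARα cDNA and co-transfected with PPRE3-TK-luc. Firefly luciferase was read and normalised to β-galactosidase activity measured in an ELISA reader. Compound was tested at 10 µM. Results are expressed as fold induction versus vehicle (1% DMSO).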

[2] = system: Rattus norvegicus; assay: Antihyperlipidemic activity in Sprague-Dawley rat assessed as reduction of serum total cholesterol level at 3 mg/kg, po qd for 14 days relative to control; assay type: functional; parameters: scale not given: the % may be the effect or the level left
Outline: (§1)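 Male Sprague–Dawley rats were fed a high-cholesterol diet for 15 days, then given vehicle or compound by oral gavage once daily for 14 days. Serum TG, total cholesterol, LDL-C and HDL-C were measured. Results are expressed as % change versus vehicle (n = 9).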

[3] = system: Mus musculus; assay: Antihyperglycemic activity in db/db mouse assessed as reduction of serum glucose level at 3 mg/kg, po qd for 7 days relative to control; assay type: functional; parameters: scale not given: the % may be the effect or the level left
Outline: (§2)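 Male db/db mice aged 6–8 weeks were dosed orally once daily for 7 days. Serum triglycerides and glucose were then measured. Results are expressed as % change versus vehicle-treated controls (n = 6).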

[4] = system: Rattus norvegicus; assay: Antihyperlipidemic activity in Sprague-Dawley rat assessed as reduction of serum LDL-cholesterol level at 3 mg/kg, po qd for 14 days relative to control; assay type: functional; parameters: scale not given: the % may be the effect or the level left; outline: as §1
[5] = system: Rattus norvegicus; assay: Antihyperlipidemic activity in Sprague-Dawley rat assessed as increase of serum HDL-cholesterol level at 3 mg/kg, po qd for 14 days relative to control; assay type: functional; outline: as §1
[6] = Half life in Wistar rat at 30 mg/kg, po; assay type: ADME, organism-based; parameters: dose 30 mg/kg, route oral; conditions: in vivo
Outline: (§3)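 Single oral dose of 30 mpk to fasted male Wistar rats (n = 6). Plasma concentrations were measured by LC–MS, and Tmax, Cmax, T1/2 and AUC(0–∞) were derived. Values are given as mean ± SD.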

[7] = Cmax in Wistar rat at 30 mg/kg, po; assay type: ADME, organism-based; parameters: dose 30 mg/kg, route oral; conditions: in vivo; outline: as §3
[8] = Tmax in Wistar rat at 30 mg/kg, po; assay type: ADME, organism-based; parameters: dose 30 mg/kg, route oral; conditions: in vivo; outline: as §3
[9] = system: Rattus norvegicus; assay: Antihyperlipidemic activity in Sprague-Dawley rat assessed as reduction of serum triglycerides level at 3 mg/kg, po qd for 14 days relative to control; assay type: functional; parameters: scale not given: the % may be the effect or the level left; outline: as §1
[10] = AUC (0 to infinity) in Wistar rat at 30 mg/kg, po; assay type: ADME, organism-based; parameters: time infinity, dose 30 mg/kg, route oral; conditions: plasma; outline: as §3
[11] = system: Mus musculus; assay: Antihyperlipidemic activity in db/db mouse assessed as reduction of serum triglycerides level at 3 mg/kg, po qd for 7 days relative to control; assay type: functional; parameters: scale not given: the % may be the effect or the level left; outline: as §2
[12] = system: Rattus norvegicus; assay: Antihyperlipidemic activity in Sprague-Dawley rat assessed as reduction of serum triglycerides level at 30 mg/kg, po qd for 14 days relative to control; assay type: functional; parameters: scale not given: the % may be the effect or the level left; outline: as §1
[13] = system: Rattus norvegicus; assay: Antihyperlipidemic activity in Sprague-Dawley rat assessed as reduction of serum total cholesterol level at 30 mg/kg, po qd for 14 days relative to control; assay type: functional; parameters: scale not given: the % may be the effect or the level left; outline: as §1
[14] = system: Rattus norvegicus; assay: Antihyperlipidemic activity in Sprague-Dawley rat assessed as increase of serum HDL-cholesterol level at 30 mg/kg, po qd for 14 days relative to control; assay type: functional; outline: as §1
[15] = system: Rattus norvegicus; assay: Antihyperlipidemic activity in Sprague-Dawley rat assessed as reduction of serum LDL-cholesterol level at 30 mg/kg, po qd for 14 days relative to control; assay type: functional; parameters: scale not given: the % may be the effect or the level left; outline: as §1
[16] = system: Mus musculus; assay: Antihyperglycemic activity in db/db mouse assessed as reduction of serum glucose level at 30 mg/kg, po qd for 7 days relative to control; assay type: functional; parameters: scale not given: the % may be the effect or the level left; outline: as §2
[17] = system: Mus musculus; assay: Antihyperlipidemic activity in db/db mouse assessed as reduction of serum triglycerides level at 30 mg/kg, po qd for 7 days relative to control; assay type: functional; parameters: scale not given: the % may be the effect or the level left; outline: as §2

fold change (FC) [1]: 15
half-life [6]: 14 h
Cmax [7]: 120 ng/mL
Tmax [8]: 0.61 h
AUC(0-inf) [10]: 1420 ng·h/mL
Structure (SMILES): COc1ccc(/C(C)=N/OCCOc2ccc(C[C@H]3CO[C@@](C)(C(=O)O)OC3)cc2)cc1
Activity [2]: -56%
Activity [3]: -45%
Activity [4]: -68%
Activity [5]: 68%
Activity [9]: -54%
Activity [11]: -53%

fold change (FC) [1]: 10.5
Structure (SMILES): C/C(=N\OCCOc1ccc(C[C@H]2CO[C@@](C)(C(=O)O)OC2)cc1)c1ccc(F)cc1

fold change (FC) [1]: 12.7
half-life [6]: 1.99 h
Tmax [8]: 0.65 h
Structure (SMILES): Cc1ccc(-c2nc(CCCC[C@H]3CO[C@@](C)(C(=O)O)OC3)c(C)o2)cc1
Activity [12]: -51%
Activity [13]: -49%
Activity [14]: 62%
Activity [15]: -58%
Activity [16]: -43%
Activity [17]: -54%

fold change (FC) [1]: 10.8
Structure (SMILES): C/C(=N\OCCOc1ccc(C[C@H]2CO[C@@](C)(C(=O)O)OC2)cc1)c1ccc(C)cc1

fold change (FC) [1]: 1.76
Structure (SMILES): C/C(=N\OCCOc1ccc(C[C@H]2CO[C@@](C)(C(=O)O)OC2)cc1)c1ccc2ccccc2c1

fold change (FC) [1]: 1.37
Structure (SMILES): C/C(=N\OCCOc1ccc(C[C@H]2CO[C@@](C)(C(=O)O)OC2)cc1)c1ccc(S(C)(=O)=O)cc1

fold change (FC) [1]: 14.7
Structure (SMILES): Cc1ccc(-c2nc(COc3ccc(C[C@H]4CO[C@@](C)(C(=O)O)OC4)cc3)c(C)o2)cc1

fold change (FC) [1]: 5.79
Structure (SMILES): C/C(=N\OCCOc1ccc(C[C@H]2CO[C@@](C)(C(=O)O)OC2)cc1)c1ccc(C(F)(F)F)cc1

The remaining lines, values behind:

Structure (SMILES): CN(CCOc1ccc(CC2SC(=O)NC2=O)cc1)c1ccccn1 (configuration not stated)
fold change (FC) [1]: inactive

Structure (SMILES): C/C(=N\OCCOc1ccc(C[C@H]2CO[C@@](C)(C(=O)O)OC2)cc1)c1cccnc1
fold change (FC) [1]: 2.36

Structure (SMILES): C/C(=N\OCCOc1ccc(C[C@H]2CO[C@@](C)(C(=O)O)OC2)cc1)c1ccc(OC(F)(F)F)cc1
fold change (FC) [1]: 3.48

Structure (SMILES): C/C(=N\OCCOc1ccc(C[C@H]2CO[C@@](C)(C(=O)O)OC2)cc1)c1ccccc1
fold change (FC) [1]: 10.8

Structure (SMILES): C/C(=N\OCCOc1ccc(C[C@H]2CO[C@@](C)(C(=O)O)OC2)cc1)c1ccc2c(c1)CCCC2
fold change (FC) [1]: 1.63

Structure (SMILES): COc1ccc(/C(C)=N/OCCOc2ccc(C[C@H]3CO[C@@](C)(C(=O)O)OC3)cc2)cc1OC
fold change (FC) [1]: 3.61
